APJ ag = activates the human apelin receptor APJ. P35414. CHO-K1 APJ PathHunter beta-arrestin, luminescence; 0% DMSO wells, 100% apelin. activation, % at 20 µM. actives 0.11% (n = 330,000);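 active means activation more than six SD over the plate average, tested at 20 µM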;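 further: 0% = DMSO alone and 100% = apelin-13 at 10 nM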
Target sequence (P35414 whole entry, looked up): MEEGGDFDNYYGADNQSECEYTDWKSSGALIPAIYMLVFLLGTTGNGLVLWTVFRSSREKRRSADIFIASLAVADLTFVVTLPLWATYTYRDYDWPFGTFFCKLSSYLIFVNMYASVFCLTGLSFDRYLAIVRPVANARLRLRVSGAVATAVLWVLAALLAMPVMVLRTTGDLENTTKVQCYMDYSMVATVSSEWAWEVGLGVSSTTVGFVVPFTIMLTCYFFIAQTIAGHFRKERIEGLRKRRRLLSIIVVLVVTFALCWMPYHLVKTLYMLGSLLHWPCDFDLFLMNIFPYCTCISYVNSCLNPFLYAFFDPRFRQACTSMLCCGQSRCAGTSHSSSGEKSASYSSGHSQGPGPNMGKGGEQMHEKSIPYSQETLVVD
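Assay system: CHO-K1 APJ beta-arrestin complementation cell line / Compound: single test compound dose, 20 µM final, 1% DMSO / Times: overnight seeding, 90 min compound at 25 °C, 1 h detection / Technique: beta-gal luminescence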
B2AR ag = activates human beta-2 adrenergic receptor causing internalization; AID 504454; response, % (concentration not given with the values); actives 0.43% (n = 340,000); Am2.2-beta2AR cells, FAP receptor internalization, flow cytometry; P07550;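 active means response above a set limit, near 3 SD of response in nonfluorescent compounds, cut at about 42% in these data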
CCR6 antagonist = CCR6 (human) receptor antagonism; P51684; CHO-K1 CCR6 PathHunter beta-arrestin, luminescence, CCL20-stimulated; inhibition, % at 20 µM; actives 0.49% (n = 340,000); AID 493098;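 active means compounds whose inhibition of the agonist-driven luminescence signal at 20 µM reaches about 50%, limit read from the data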;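 further: cells stimulated with CCL20 at 14 nM final; plate controls were DMSO with CCL20 for no effect and DMSO without agonist for full effect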
CXCR6 inh = inhibitors of human CXCR6 receptor. CHO-K1 PathHunter CXCR6 beta-arrestin, luminescence. AID 602244. actives 0.36% (n = 360,000). inhibition, % at 20 µM; in the data active means inhibition above about 34%, passing the limit was not always enough;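 further: antagonist mode with CXCL16 agonist at 10 nM final; 0% = 10 nM CXCL16 with DMSO and 100% = unstimulated wells without agonist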
APJ antag = antagonists of human APJ apelin receptor. actives 0.32% (n = 330,000). inhibition, % at 20 µM. P35414. AID 2521. CHO-K1 APJ beta-arrestin complementation, luminescence;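 active means inhibition above about 40% at 20 µM, limit read from the data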;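 further: cells challenged with 10 nM apelin-13 agonist together with compound; plate controls were apelin-13 plus DMSO wells for no effect and DMSO wells lacking apelin-13 for full effect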
EBI2 antag = antagonists of human EBI2 receptor. P32249. EBI2 beta-arrestin recruitment, luminescence, 7a,25-OHC stimulated. inhibition, % at 5 µM. actives 0.81% (n = 360,000). AID 651636; in the data active means inhibition above about 38%;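 further: enzyme fragment complementation signal reports receptor beta-arrestin coupling in cells; 0% = agonist plus DMSO wells and 100% = wells without agonist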
EBI2 antag conf = confirmation of human EBI2 receptor antagonists; EBI2 beta-arrestin luminescence, 7a,25-OHC antagonism; shares compounds with EBI2 antag; actives 29% (n = 2,400); AID 651997; inhibition, % at 5 µM;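 active means inhibition of at least 50%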
EBI2 ag = counter-screen for EBI2 antagonists: EBI2 agonist activity; 2,400 tested, under 10 active; activation, % at 5 µM; EBI2-expressing cells, agonist mode, luminescence, 60 min; 0% vehicle, 100% 7α,25-dihydroxycholesterol control; shares compounds with EBI2 antag; AID 652000;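 active means activation of at least 50%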
bGal counter = inhibits E. coli beta-galactosidase, counter-screen for EBI2 antagonists. shares compounds with EBI2 antag. purified beta-galactosidase, luminescent Galacton Star, 15 min. inhibition, % at 5 µM. actives 1% (n = 2,400). AID 652176;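 active means replicate-average signal at least 3 plate SD below neutral wells, shown as high inhibition, flagging enzyme-inhibiting false positives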;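 further: 0% = DMSO wells with enzyme and 100% = wells lacking enzyme; higher means stronger loss of beta-gal luminescence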
Numbers without * were called inactive; . = no result given. Only some compounds are listed: those with a hit (about 1.8% of all), similar ones and a draw of the others.

SMILES	APJ ag	B2AR ag	CCR6 antagonist	CXCR6 inh	APJ antag	EBI2 antag	EBI2 antag conf	EBI2 ag	bGal counter
C=CCN1C(=O)NC(c2ccc(OC)cc2)(C(F)(F)F)S/C1=C(\C#N)c1nnc(N2CCOCC2)n1-c1ccccc1 (centres undefined)	-4.0	-22.8	-3.4	-2.2	-7.1	68.0*	68.7*	0.4	5.6
COc1ccc(C(=O)N2CCN(C(=O)c3ccc(-c4ccccc4)cc3)CC2)cc1OC	0.6	1.7	15.5	2.0	5.9	80.7*	49.2	0.2	11.2
O=C(NCCNC(=O)c1ccccc1Cl)c1ccco1	-2.3	-7.0	5.2	-0.7	16.5	-7.1	.	.	.
CCOC(=O)C1=CCN(S(=O)(=O)c2ccccc2C)C1c1cccc(Cl)c1 (centres undefined)	.	.	.	.	.	60.9*	43.6	-0.9	-12.0
COc1ccc(S(=O)(=O)N2CCC(C(=O)NCc3ccncc3)CC2)cc1	1.4	-7.5	9.3	-7.2	-6.9	-12.3	.	.	.
O=C(/C=C/c1ccc(OC2CSC2)cc1)c1ccc(Cl)cc1	-3.4	-4.0	2.1	0.2	14.1	42.8*	11.5	-0.2	8.0
CCn1c(C)nc2cc(C(=O)NNC(=S)NC(=O)c3ccc(OC)cc3)ccc21	-2.4	11.3	11.6	5.3	1.9	11.0	.	.	.
CC(C)=CCN1CCN(CCC2=C(C)CCCC2(C)C)CC1CCO (centres undefined)	-2.8	-0.9	14.6	-23.4	17.8	-4.3	.	.	.
O=C(CCCc1cccs1)NCCc1c[nH]c2ccccc12	0.5	2.1	18.0	3.1	-1.1	45.9*	19.7	3.0	2.1
O=C(O)c1cc([N+](=O)[O-])ccc1N1CCCCC1	-3.9	2.7	12.9	9.1	1.2	-2.4	.	.	.
O=C(Nc1cccc(-c2csc(Nc3cccc(C(F)(F)F)c3)n2)c1)c1cc([N+](=O)[O-])cc(C(F)(F)F)c1	9.2	2.2	-0.3	-12.5	-134.5	47.0*	22.0	-1.5	-14.4
CN(NC(=S)Nc1ccc(OC(F)F)cc1)C(=S)Nc1ccc(OC(F)F)cc1	-4.7	11.2	19.9	1.5	20.3	42.8*	16.7	1.7	6.3
CCN(C(=O)CSc1ncccn1)c1cccc2ccccc12	0.7	-0.7	7.3	0.3	-4.1	-5.1	.	.	.
CCCCCCCCN1C(=O)[C@H](CC(=O)N2CCSCC2)C[C@@]2(C(=O)OCC)CCCC=C12	.	.	.	18.9	.	17.5	.	.	.
COc1ccc(S(=O)(=O)N2CCC(C(=O)NCc3ccc(C)cc3)CC2)cc1	1.2	-4.1	12.3	3.3	6.9	66.0*	55.2*	1.6	7.6
CN(C)S(=O)(=O)c1ccc(C(=O)NCCSc2ccc(Br)cc2)cc1	-2.4	20.9	22.5	5.7	11.6	65.2*	47.2	0.8	2.1
Cc1sc2nc(C3CC3)nc(N3CCN(C(=O)c4ccc(Cl)cc4)CC3)c2c1C	-0.3	-0.1	6.4	16.9	4.1	75.8*	44.3	1.4	8.4
Cc1cccc(NC(=O)CNC(=O)CN2C(=O)NC3(CCCCC3C)C2=O)c1C (centres undefined)	-3.6	0.7	-0.2	1.6	12.2	-18.6	.	.	.
O=C(Nc1ccc(Oc2ccccc2)nc1)C1CCCCN1Cc1cccc(OCCO)c1 (centres undefined)	-1.0	-3.3	14.6	-11.2	-49.2	62.5*	57.8*	1.5	0.6
Cc1ccc(C(=O)N2CCC(C(=O)c3ccc(Cl)cc3)CC2)cc1	-1.9	3.9	4.9	5.2	4.2	60.9*	40.6	0.7	12.2

Screening results from PubChem.
